Experiment [1] addresses T1, Phosphatidylinositol 4,5-bisphosphate 3-kinase catalytic subunit alpha isoform (Homo sapiens, UniProt P42336). The experiment is described as follows: Inhibition of PI3Kalpha.
Experiment [2] concerns the target Phosphatidylinositol 4,5-bisphosphate 3-kinase catalytic subunit gamma isoform (Homo sapiens, UniProt P48736). Description: Inhibition of PI3Kgamma.
Experiment [3] deals with Serine/threonine-protein kinase mTOR (Homo sapiens, UniProt P42345). The experiment is described as follows: Inhibition of mTOR.
A further experiment has as its system MDA-MB-361. The experiment is described as follows: Growth inhibition of human MDA-MB-361 cells after 72 hrs by celltiter assay. Type of experiment: functional, cell-based. The settings on record: MDA-MB-361, 72 h. In short, it runs like this: (§1)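 Cells from ATCC, maintained at 37 °C, 5% CO2 in growth medium with 10% fetal calf serum plus penicillin/streptomycin. Seeding density set per line's growth characteristics; 96-well format. Viable cells quantified by CellTiter 96 aqueous non-radioactive colorimetric proliferation assay after 72 h compound exposure.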

Experiment [4] can be described thus: Growth inhibition of human PC3MM2 cells after 72 hrs by celltiter assay. Type of experiment: functional, cell-based. The note with it: PC3MM2, 72 h. In short, it runs like this: as §1
The target in experiment [5] is T1, Phosphatidylinositol 4,5-bisphosphate 3-kinase catalytic subunit alpha isoform. Description: Inhibition of PI3Kalpha in human MDA-MB-361 cells assessed as reduction of phosphorylated Akt (T308) level after 4 hrs by Western blotting. Type of experiment: cell-based. In short, it runs like this:
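Cells seeded 24 h before 4 h compound exposure in complete growth medium, washed with cold PBS, lysed in Tris-HCl pH 7.5/NaCl/EDTA/EGTA/Triton buffer with phosphatase and protease inhibitors. Lysates resolved by SDS-PAGE, blotted to nitrocellulose, probed for phospho-Akt T308, total Akt, actin; HRP secondary, chemiluminescent detection.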

Experiment [6] has the same target. The settings on record: MDA-MB-361, 10 to 30 uM.

This passage reports IC50 and inhibition results from ChEMBL document CHEMBL1153170, “Novel imidazolopyrimidines as dual PI3-Kinase/mTOR inhibitors” (Bioorg Med Chem Lett, 2010).

Molecules are shown by their SMILES. pIC50: −log10 of the molar value. The source made the active and inactive calls. The rule behind the calls is not given here.

T1 sequence (P42336 whole entry, canonical isoform): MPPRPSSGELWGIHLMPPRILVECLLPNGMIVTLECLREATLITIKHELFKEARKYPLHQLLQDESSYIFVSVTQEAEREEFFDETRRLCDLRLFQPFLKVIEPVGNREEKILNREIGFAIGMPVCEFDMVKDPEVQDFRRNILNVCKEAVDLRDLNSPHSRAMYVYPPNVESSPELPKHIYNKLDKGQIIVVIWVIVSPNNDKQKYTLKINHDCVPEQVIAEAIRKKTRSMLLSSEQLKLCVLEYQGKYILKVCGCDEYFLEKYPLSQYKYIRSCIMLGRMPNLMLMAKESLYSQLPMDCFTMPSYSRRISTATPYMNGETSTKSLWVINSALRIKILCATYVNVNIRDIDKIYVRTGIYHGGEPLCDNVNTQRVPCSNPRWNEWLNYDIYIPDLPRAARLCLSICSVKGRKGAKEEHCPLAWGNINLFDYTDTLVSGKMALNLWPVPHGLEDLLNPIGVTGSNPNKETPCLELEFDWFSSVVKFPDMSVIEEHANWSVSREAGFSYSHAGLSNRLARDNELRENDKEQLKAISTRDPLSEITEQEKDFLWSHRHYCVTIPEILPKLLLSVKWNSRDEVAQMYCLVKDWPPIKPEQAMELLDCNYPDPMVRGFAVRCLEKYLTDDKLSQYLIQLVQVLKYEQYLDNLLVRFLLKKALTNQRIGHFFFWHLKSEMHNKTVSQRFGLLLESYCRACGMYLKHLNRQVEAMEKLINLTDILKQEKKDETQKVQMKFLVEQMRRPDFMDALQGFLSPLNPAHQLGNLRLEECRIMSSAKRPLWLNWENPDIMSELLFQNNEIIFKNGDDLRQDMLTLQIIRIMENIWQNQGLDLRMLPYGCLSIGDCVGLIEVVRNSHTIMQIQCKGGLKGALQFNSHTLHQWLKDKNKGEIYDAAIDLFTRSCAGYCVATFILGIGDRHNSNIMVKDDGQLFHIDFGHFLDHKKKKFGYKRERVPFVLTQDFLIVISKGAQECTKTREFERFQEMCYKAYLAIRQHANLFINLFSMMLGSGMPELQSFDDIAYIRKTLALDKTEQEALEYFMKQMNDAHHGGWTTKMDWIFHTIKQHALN
Sequence of Phosphatidylinositol 4,5-bisphosphate 3-kinase catalytic subunit gamma isoform (P48736 whole entry, canonical isoform): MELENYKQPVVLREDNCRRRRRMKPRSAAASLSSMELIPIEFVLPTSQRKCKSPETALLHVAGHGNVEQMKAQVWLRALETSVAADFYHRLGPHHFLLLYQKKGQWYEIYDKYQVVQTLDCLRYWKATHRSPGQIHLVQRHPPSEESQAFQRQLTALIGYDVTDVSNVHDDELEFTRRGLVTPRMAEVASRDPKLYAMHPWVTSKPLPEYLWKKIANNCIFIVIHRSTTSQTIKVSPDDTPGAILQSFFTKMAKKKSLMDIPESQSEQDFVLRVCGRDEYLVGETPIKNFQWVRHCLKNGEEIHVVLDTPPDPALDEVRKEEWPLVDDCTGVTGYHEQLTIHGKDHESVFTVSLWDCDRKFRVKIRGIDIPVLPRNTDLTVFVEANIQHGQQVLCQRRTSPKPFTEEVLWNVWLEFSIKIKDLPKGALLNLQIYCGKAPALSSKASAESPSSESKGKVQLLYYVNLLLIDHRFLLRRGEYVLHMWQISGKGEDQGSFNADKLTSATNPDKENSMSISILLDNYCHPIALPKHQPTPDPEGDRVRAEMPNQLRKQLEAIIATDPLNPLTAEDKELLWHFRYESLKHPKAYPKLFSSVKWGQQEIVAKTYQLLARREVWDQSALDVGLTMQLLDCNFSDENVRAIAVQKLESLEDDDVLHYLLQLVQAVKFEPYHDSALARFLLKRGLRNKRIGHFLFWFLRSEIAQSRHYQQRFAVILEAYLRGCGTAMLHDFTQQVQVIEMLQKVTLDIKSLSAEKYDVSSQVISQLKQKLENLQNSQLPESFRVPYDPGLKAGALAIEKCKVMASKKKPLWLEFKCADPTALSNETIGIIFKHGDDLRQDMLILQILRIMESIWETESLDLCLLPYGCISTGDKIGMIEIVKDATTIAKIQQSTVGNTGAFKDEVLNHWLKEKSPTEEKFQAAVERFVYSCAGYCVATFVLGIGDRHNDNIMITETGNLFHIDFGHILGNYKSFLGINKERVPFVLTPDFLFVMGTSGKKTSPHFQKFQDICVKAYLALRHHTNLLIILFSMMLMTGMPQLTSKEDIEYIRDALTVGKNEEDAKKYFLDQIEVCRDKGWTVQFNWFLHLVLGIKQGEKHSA

With `Oc1cccc(-c2nc(N3CCOCC3)c3nc[nH]c3n2)c1`, the pIC50 (in general, the IC50 on a negative log10 scale, so that one unit is a factor of ten) in experiment [1] was 6.82; in experiment [2], 5.63; in experiment [3], 5.78.
Turning to `CC(=O)N1CCC(n2cnc3c(N4CCOCC4)nc(-c4cccc(CO)c4)nc32)CC1`, the pIC50 in experiment [1] is 6.72; in experiment [2], 5.86.
For `Oc1cccc(-c2nc(N3CCOCC3)c3ncn(C4CCN(Cc5ccccc5)CC4)c3n2)c1`, in that order: 7.12 and 5.00.
As for `CN(C)CCCOc1ccc(CN2CCC(n3cnc4c(N5CCOCC5)nc(-c5cccc(CO)c5)nc43)CC2)cc1`, the pIC50 is 7.80 in experiment [1]; 6.58 in experiment [2]; 6.16 with MDA-MB-361; 6.29 in experiment [4]; 6.52 in experiment [5]. The inhibition result in experiment [6] was “Active”.
Take `Oc1cncc(-c2nc(N3CCOCC3)c3ncn(C4CCN(Cc5ccc(Cl)cc5)CC4)c3n2)c1`: the pIC50 is 7.80 in experiment [1] and 6.92 in experiment [2].
Take `Oc1cccc(-c2nc(N3CCOCC3)c3ncn(C4CCN(Cc5cncc(Cl)c5)CC4)c3n2)c1`: the pIC50 in experiment [1] is 7.43; in experiment [2], 6.47; in experiment [3], 6.70.
With `OCc1cccc(-c2nc(N3CCOCC3)c3ncn(C4CCN(Cc5ccc(F)cc5)CC4)c3n2)c1`, the pIC50 was 7.15 in experiment [1] and 6.23 in experiment [2].
Consider `Oc1cncc(-c2nc(N3CCOCC3)c3ncn(C4CCNCC4)c3n2)c1`, for which the pIC50 is 7.85 in experiment [1] and 7.36 in experiment [2].
In the same order, the values of `OCc1cccc(-c2nc(N3CCOCC3)c3ncn(C4CCN(Cc5ccccc5F)CC4)c3n2)c1` are 7.38 and 5.96.
As for `Oc1cccc(-c2nc(N3CCOCC3)c3ncn(C4CCN(Cc5ccc(N6CCOCC6)nc5)CC4)c3n2)c1`, the pIC50 in experiment [1] is 7.40; in experiment [2] it was 6.43; in experiment [3], 6.82.
Regarding `OCc1cccc(-c2nc(N3CCOCC3)c3ncn(C4CCN(Cc5ccccn5)CC4)c3n2)c1`, the negative-log IC50 (pIC50) in experiment [1] was 7.19; in experiment [2], 6.11.
For `Cc1ccc(CN2CCC(n3cnc4c(N5CCOCC5)nc(-c5cncc(O)c5)nc43)CC2)cc1`, in that order: 7.38 and 6.69.
For `Oc1cncc(-c2nc(N3CCOCC3)c3ncn(C4CCN(Cc5ccc(F)nc5)CC4)c3n2)c1`, in that order: 7.03 and 7.21.
For `COc1ccc(CN2CCC(n3cnc4c(N5CCOCC5)nc(-c5cccc(O)c5)nc43)CC2)cn1`, in that order: 7.26 and 6.51.
Regarding `Oc1cccc(-c2nc(N3CCOCC3)c3ncn(C4CCNCC4)c3n2)c1`, the pIC50 was 7.19 in experiment [1], 6.88 in experiment [2] and 6.02 in experiment [3].
For `OCc1cccc(-c2nc(N3CCOCC3)c3ncn(C4CCN(c5ccc(F)cc5F)CC4)c3n2)c1`, in that order: 7.36, 6.19 and 5.69.
Consider `OCc1cccc(-c2nc(N3CCOCC3)c3ncn(C4CCNCC4)c3n2)c1`, for which the results for the pIC50 in experiment [1] and in experiment [2] were 7.24 and 6.17, respectively.
For `Oc1cccc(-c2nc(N3CCOCC3)c3ncn(C4CCN(Cc5cccnc5)CC4)c3n2)c1`, in that order: 7.18 and 6.23.
For `Oc1cncc(-c2nc(N3CCOCC3)c3nc[nH]c3n2)c1`, in that order: 7.96 and 7.33.
For `OCc1cccc(-c2nc(N3CCOCC3)c3ncn(C4CCN(Cc5ccc(-c6ccncc6)cc5)CC4)c3n2)c1`, in that order: 7.64 and 6.65.
